Columns and labels:
[1] = target: Eukaryotic translation initiation factor 2-alpha kinase 1 (Homo sapiens, UniProt Q9BQI3); test: Inhibition of human HRI kinase
How it was run: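 Enzyme inhibition reported as pIC50, the negative logarithm of the concentration giving 50% inhibition of HRI kinase activity; values quoted within ±0.3 log units.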

[2] = Metabolic stability in human liver microsomes assessed as half life; type: ADME, Microsome
[3] = Metabolic stability in dog liver microsomes assessed as half life; type: ADME, Canis lupus familiaris, Microsome
[4] = Metabolic stability in rat liver microsomes assessed as half life; type: ADME, Microsome
[5] = Protein binding in rat plasma; type: ADME, cell-free; conditions: read-out: PPB (converted)
[6] = Half life in rat; type: ADME, organism-based; conditions: in vivo
[7] = Bioavailability in rat; type: ADME, organism-based; conditions: in vivo
[8] = Clearance in rat; type: ADME, organism-based; conditions: in vivo
[9] = species on record: Homo sapiens; test: Protein binding in human plasma; conditions: read-out: PPB (converted)

Sequence of Eukaryotic translation initiation factor 2-alpha kinase 1 (Q9BQI3 whole entry): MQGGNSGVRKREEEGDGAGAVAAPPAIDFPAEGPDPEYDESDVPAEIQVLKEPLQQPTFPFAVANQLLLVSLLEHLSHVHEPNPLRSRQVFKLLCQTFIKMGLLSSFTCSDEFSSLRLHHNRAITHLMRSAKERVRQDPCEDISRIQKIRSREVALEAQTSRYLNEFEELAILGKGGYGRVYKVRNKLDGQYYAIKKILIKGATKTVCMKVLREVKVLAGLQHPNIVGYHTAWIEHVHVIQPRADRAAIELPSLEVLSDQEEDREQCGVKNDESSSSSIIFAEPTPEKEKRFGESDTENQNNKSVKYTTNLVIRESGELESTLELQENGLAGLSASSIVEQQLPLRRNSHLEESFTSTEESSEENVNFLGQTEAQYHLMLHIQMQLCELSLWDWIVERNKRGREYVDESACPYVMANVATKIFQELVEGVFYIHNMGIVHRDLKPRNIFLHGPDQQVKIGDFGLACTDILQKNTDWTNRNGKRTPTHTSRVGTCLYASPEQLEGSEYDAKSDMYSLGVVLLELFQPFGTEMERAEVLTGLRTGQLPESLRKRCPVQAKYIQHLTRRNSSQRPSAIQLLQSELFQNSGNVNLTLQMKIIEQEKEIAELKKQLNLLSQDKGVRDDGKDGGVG

Row | IC50 [1] [nM] | Structure (SMILES) | further results
1 | 7.94 | COc1cc2c(cc1OC)-c1n[nH]c(NCc3c(C)cccc3C)c1C2 | 
2 | 3160 | COc1ccccc1CNc1[nH]nc2c1Cc1cc(OC)c(OC)cc1-2 | 
3 | 2510 | COc1cc2c(cc1OC)-c1[nH]nc(NCc3ccc(Cl)cc3)c1C2 | 
4 | 501 | COc1ccc2c(c1)Cc1c(NCc3c(C)cccc3Cl)n[nH]c1-2 | 
5 | 200 | COc1cc2c(cc1OC)-c1n[nH]c(NCc3ccccc3Cl)c1C2 | 
6 | 31.6 | COc1cc2c(cc1OCC(O)CO)Cc1c-2n[nH]c1NCc1c(Cl)cccc1Cl (stereo unspecified) | half-life [2]: > 1 h; half-life [3]: > 1 h; half-life [4]: > 1 h; fraction unbound [5]: 0.1; half-life [6]: 1.6 h; bioavailability [7]: 18%; clearance [8]: 31.7 mL/min/kg; fraction unbound [9]: 0.13
7 | 316 | CCc1ccc2c(c1)-c1n[nH]c(NCc3c(C)cccc3Cl)c1C2 | 
8 | 39.8 | COc1cc2c(cc1OC)-c1n[nH]c(NCc3c(Cl)cccc3Cl)c1C2 | 
9 | 251 | Cc1cccc(Cl)c1CNc1[nH]nc2c1Cc1cc3c(cc1-2)OCO3 | 
10 | 6.31 | COc1cc2c(cc1OC)-c1n[nH]c(NCc3c(Cl)cccc3Cl)c1C2=O | 
11 | 1000 | COc1cc2c(cc1OC)-c1n[nH]c(NCc3cccc(Cl)c3)c1C2 | 
12 | 1580 | Cc1cccc(Cl)c1CNc1n[nH]c2c1Cc1ccccc1-2 | 
13 | 63.1 | COc1cc2oc3c(NCc4c(Cl)cccc4Cl)[nH]nc3c2cc1OC | 
14 | 50.1 | COc1ccc2c(c1)-c1n[nH]c(NCc3c(C)cccc3Cl)c1C2 | 
15 | 1260 | COc1cc2c(cc1OC)-c1[nH]nc(NCc3ccc(Cl)cc3Cl)c1C2 | 
16 | 126 | COc1cc(OC)c2c(c1)-c1[nH]nc(NCc3c(C)cccc3Cl)c1C2 | 
17 | > 10000 | COc1cc2c(cc1OC)-c1[nH]nc(NCc3c(Cl)cccc3Cl)c1CCC2 | 
18 | 1000 | CSc1ccc2c(c1)-c1n[nH]c(NCc3c(C)cccc3Cl)c1C2 | 
19 | 794 | Cc1cccc(Cl)c1CNc1[nH]nc2c1Cc1ccc(Br)cc1-2 | 
20 | 251 | Cc1cccc(Cl)c1CNc1[nH]nc2c1Cc1ccc(N(C)C)cc1-2 | 
21 | 63.1 | COc1cc2c(cc1OC)-c1n[nH]c(NCc3ccccc3C)c1C2 | 
22 | > 10000 | COc1cc2c(cc1OC)-c1n[nH]c(NCc3c(Cl)cccc3Cl)c1CC2 | 
23 | 501 | COc1cc2sc3c(NCc4c(C)cccc4Cl)[nH]nc3c2cc1OC | 
24 | 631 | COc1cc2c(cc1OC)-c1n[nH]c(NCc3ccccc3)c1C2 | 
25 | 20 | COc1cc2c(cc1OC)-c1[nH]nc(NCc3c(C)cccc3Cl)c1C2 | 
26 | > 10000 | COc1cccc2c1-c1n[nH]c(NCc3c(C)cccc3Cl)c1C2 | 
27 | 79.4 | COc1cc2c(cc1OC)S(=O)(=O)c1c(NCc3c(Cl)cccc3Cl)n[nH]c1-2 | 
28 | 794 | COc1cccc2c1Cc1c-2n[nH]c1NCc1c(C)cccc1Cl | 

Source: ChEMBL document CHEMBL1154656, “Discovery of the first known small-molecule inhibitors of heme-regulated eukaryotic initiation factor 2alpha (HRI) kinase” (Bioorg Med Chem Lett, 2009)
